Data taken from ChEMBL document CHEMBL2010692, “Inhibitory effect of novel S,N-bisphosphonates on some carcinoma cell lines, osteoarthritis, and chronic inflammation” (Eur J Med Chem, 2012).

What was measured:
Mus musculus [1] = assay: Antiinflammatory activity in methylated bovine serum albumin sensitized delayed-type hypersensitivity granuloma mouse model assessed as reduction of granuloma wet weight at 100 mg/kg, sc qd for 9 days; type: functional; settings: 216 h, route subcutaneous
Summary of the method: (§1)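 Groups of 10 female mice (25 g) were sensitized sc over the inguinal lymph node with mBSA emulsion in saline, Freund's incomplete adjuvant and dextran. Three weeks later, two 6-mm hydroxyapatite discs soaked in mBSA (30 mg/mL saline) were implanted sc in the dorsum. Compounds at pH 7.4 were given sc into the scruff at 0.1 mL/10 g, daily from implantation to day 9. Granuloma wet and dry weights were recorded as % inhibition.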

Mus musculus [2] = assay: Antiinflammatory activity in methylated bovine serum albumin sensitized delayed-type hypersensitivity granuloma mouse model assessed as reduction of granuloma dry weight at 60 mg/kg, sc qd for 9 days; type: functional; settings: 216 h, route subcutaneous; summary of the method: as §1
Rattus norvegicus [3] = assay: Antiarthritic activity in complete Freund's adjuvant-induced rat arthritis model assessed as reduction of paw volume in non-injected paw at 30 mg/kg, sc qd for 28 days; type: functional; settings: 672 h, route subcutaneous
Summary of the method: (§2)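 Rat adjuvant-induced polyarthritis. Compounds were dissolved or suspended in sterile saline, sonicated as needed, brought to pH 7.0 with NaOH, and kept as frozen aliquots, fresh each dosing day. Dosing was sc once daily for 28 days, by body weight. The arthritic control group got vehicle sc. Injected and noninjected hindpaw volumes were measured on day 28 by mercury displacement plethysmography and expressed as % inhibition.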

Mus musculus [4] = assay: Toxicity in albino mouse assessed as toxic symptoms at 500 to 1000 mg/kg, ip after 24 hrs; settings: in vivo
Mus musculus [5] = assay: Antiinflammatory activity in methylated bovine serum albumin sensitized delayed-type hypersensitivity granuloma mouse model assessed as reduction of granuloma wet weight at 60 mg/kg, sc qd for 9 days; type: functional; settings: 216 h, route subcutaneous; summary of the method: as §1
Rattus norvegicus [6] = assay: Antiarthritic activity in complete Freund's adjuvant-induced rat arthritis model assessed as reduction of paw volume in injected paw at 20 mg/kg, sc qd for 28 days; type: functional; settings: 672 h, route subcutaneous; summary of the method: as §2
Mus musculus [7] = assay: Antiinflammatory activity in methylated bovine serum albumin sensitized delayed-type hypersensitivity granuloma mouse model assessed as reduction of granuloma dry weight at 100 mg/kg, sc qd for 9 days; type: functional; settings: 216 h, route subcutaneous; summary of the method: as §1
Mus musculus [8] = assay: Antiinflammatory activity in methylated bovine serum albumin sensitized delayed-type hypersensitivity granuloma mouse model assessed as reduction of granuloma wet weight at 25 mg/kg, sc qd for 9 days; type: functional; settings: 216 h, route subcutaneous; summary of the method: as §1
Rattus norvegicus [9] = assay: Antiarthritic activity in complete Freund's adjuvant-induced rat arthritis model assessed as reduction of paw volume in injected paw at 10 mg/kg, sc qd for 28 days; type: functional; settings: 672 h, route subcutaneous; summary of the method: as §2
Rattus norvegicus [10] = assay: Antiarthritic activity in complete Freund's adjuvant-induced rat arthritis model assessed as reduction of paw volume in injected paw at 50 mg/kg, sc qd for 28 days; type: functional; settings: 672 h, route subcutaneous; summary of the method: as §2
Rattus norvegicus [11] = assay: Antiarthritic activity in complete Freund's adjuvant-induced rat arthritis model assessed as reduction of paw volume in injected paw at 30 mg/kg, sc qd for 28 days; type: functional; settings: 672 h, route subcutaneous; summary of the method: as §2
Mus musculus [12] = assay: Toxicity in albino mouse assessed as mortality at 500 to 1000 mg/kg, […] after 24 hrs; type: organism-based; parameters: dose 500-1000 mg/kg; settings: in vivo
Summary of the method: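 Albino mice (20-25 g) were split into 6 groups of 8. Compounds were given at 500, 750 and 1000 mg/kg; controls received buffer only. Toxic symptoms, mortality and postmortem findings were recorded 24 h after administration. LD50 was calculated by the Dm − Σ(z×d)/n formula.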

Rattus norvegicus [13] = assay: Antiarthritic activity in complete Freund's adjuvant-induced rat arthritis model assessed as reduction of paw volume in non-injected paw at 20 mg/kg, sc qd for 28 days; type: functional; settings: 672 h, route subcutaneous; summary of the method: as §2
Mus musculus [14] = assay: Antiinflammatory activity in methylated bovine serum albumin sensitized delayed-type hypersensitivity granuloma mouse model assessed as reduction of granuloma dry weight at 25 mg/kg, sc qd for 9 days; type: functional; settings: 216 h, route subcutaneous; summary of the method: as §1
Rattus norvegicus [15] = assay: Antiarthritic activity in complete Freund's adjuvant-induced rat arthritis model assessed as reduction of paw volume in non-injected paw at 50 mg/kg, sc qd for 28 days; type: functional; settings: 672 h, route subcutaneous; summary of the method: as §2
Rattus norvegicus [16] = assay: Antiarthritic activity in complete Freund's adjuvant-induced rat arthritis model assessed as reduction of paw volume in non-injected paw at 10 mg/kg, sc qd for 28 days; type: functional; settings: 672 h, route subcutaneous; summary of the method: as §2
HCT-116 = assay: Cytotoxicity against human HCT116 cells after 48 hrs by SRB assay; type: functional, cell-based; settings: HCT-116, 48 h
Summary of the method: (§3)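 Cells were seeded at 10^4 per well and allowed to attach for 24 h. They were then exposed to four compound concentrations (5, 12.5, 25, 50), each in triplicate wells, for 48 h at 37 °C in 5% CO2. Cells were fixed and stained with sulforhodamine B, washed with acetic acid, and bound dye was recovered in Tris-EDTA pH 7.4 and read on a plate reader. IC50 was taken from survival curves using the triplicate means.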

MCF7 = assay: Cytotoxicity against human MCF7 cells after 48 hrs by SRB assay; type: functional, cell-based; settings: MCF7, 48 h; summary of the method: as §3
HeLa = assay: Cytotoxicity against human HeLa cells after 48 hrs by SRB assay; type: functional, cell-based; summary of the method: as §3
HepG2 = assay: Cytotoxicity against human HepG2 cells after 48 hrs by SRB assay; type: functional, cell-based; settings: HepG2, 48 h; summary of the method: as §3
Mus musculus [17] = assay: Antiinflammatory activity in methylated bovine serum albumin sensitized delayed-type hypersensitivity granuloma mouse model assessed as reduction of granuloma wet weight at 50 mg/kg, sc qd for 9 days; type: functional; settings: 216 h, route subcutaneous; summary of the method: as §1
Rattus norvegicus [18] = assay: Antiarthritic activity in complete Freund's adjuvant-induced rat arthritis model assessed as reduction of paw volume in non-injected paw at 100 mg/kg, sc qd for 28 days; type: functional; settings: 672 h, route subcutaneous; summary of the method: as §2
Rattus norvegicus [19] = assay: Antiarthritic activity in complete Freund's adjuvant-induced rat arthritis model assessed as reduction of paw volume in injected paw at 100 mg/kg, sc qd for 28 days; type: functional; settings: 672 h, route subcutaneous; summary of the method: as §2
Mus musculus [20] = assay: Antiinflammatory activity in methylated bovine serum albumin sensitized delayed-type hypersensitivity granuloma mouse model assessed as reduction of granuloma dry weight at 50 mg/kg, sc qd for 9 days; type: functional; settings: 216 h, route subcutaneous; summary of the method: as §1

| SMILES | inhibition in vivo at 100 mg/kg (Mus musculus [1]) [%] | inhibition in vivo at 60 mg/kg (Mus musculus [2]) [%] | inhibition in vivo at 30 mg/kg (Rattus norvegicus [3]) [%] | inhibition in vivo at 60 mg/kg (Mus musculus [5]) [%] | inhibition in vivo at 20 mg/kg (Rattus norvegicus [6]) [%] | inhibition in vivo at 100 mg/kg (Mus musculus [7]) [%] | inhibition in vivo at 25 mg/kg (Mus musculus [8]) [%] | inhibition in vivo at 10 mg/kg (Rattus norvegicus [9]) [%] | inhibition in vivo at 50 mg/kg (Rattus norvegicus [10]) [%] | inhibition in vivo at 30 mg/kg (Rattus norvegicus [11]) [%] | inhibition in vivo at 20 mg/kg (Rattus norvegicus [13]) [%] | inhibition in vivo at 25 mg/kg (Mus musculus [14]) [%] | inhibition in vivo at 50 mg/kg (Rattus norvegicus [15]) [%] | inhibition in vivo at 10 mg/kg (Rattus norvegicus [16]) [%] | also measured |
| --- | --- | --- | --- | --- | --- | --- | --- | --- | --- | --- | --- | --- | --- | --- | --- |
| CCOP(=O)(OCC)C1=C(S)c2ccccc2N(C)P1(=O)OCC (centres undefined) | 50 | 53 | 73 | 48 | 27 | 55 | 33 | 18 | 37 | 35 | 60 | 50 | 76 | 66 | Activity (Mus musculus [4]): Non-toxic; Activity (Mus musculus [12]): Non-toxic |
| CCOP(=O)(OCC)C1(P(=O)(OCC)OCC)Nc2ccccc2C1=S | 44 | 42 | 58 | 31 | 7 | 46 | 24 | 5 | 15 | 11 | 60 | 30 | 64 | 48 |  |
| CCOP(=O)(OCC)C1(P(=O)(OCC)OCC)C(=S)c2ccccc2N1C | 38 | 45 | 70 | 45 | 23 | 48 | 33 | 15 | 30 | 32 | 55 | 36 | 68 | 45 | Activity (Mus musculus [4]): Non-toxic; IC50 (HCT-116): 8.27 µM; IC50 (MCF7): 16.5 µM; Activity (Mus musculus [12]): Non-toxic; IC50 (HeLa): 15.2 µM; IC50 (HepG2): 14.7 µM |
| CCOP1(=O)Nc2ccccc2C(S)=C1P(=O)(OCC)OCC (centres undefined) | 51 | 42 | 68 | 44 | 10 | 50 | 33 | < 5 | 25 | 14 | 56 | 38 | 75 | 66 |  |
| CN1c2ccccc2C(=S)C1(P(=O)(O)O)P(=O)(O)O | 25 |  |  |  |  | 32 |  |  | < 5 |  |  |  | 18 |  | inhibition in vivo at 50 mg/kg (Mus musculus [17]): 15%; inhibition in vivo at 100 mg/kg (Rattus norvegicus [18]): 27%; inhibition in vivo at 100 mg/kg (Rattus norvegicus [19]): 13%; inhibition in vivo at 50 mg/kg (Mus musculus [20]): 16% |
| CCOP(=O)(OCC)C1(P(=O)(OCC)OCC)C(=S)c2ccccc2N=C1c1ccccc1 | 43 | 32 | 68 | 35 | 12 | 48 | 13 | < 5 | 28 | 30 | 60 | 22 | 70 | 40 | IC50 (HCT-116): 22.8 µM; IC50 (MCF7): 15.6 µM; IC50 (HeLa): 27.1 µM; IC50 (HepG2): 20.4 µM |
| CCOP(=O)(OCC)C1(P(=O)(OCC)OCC)C(=S)c2ccccc2N=C1C | 40 | 37 | 72 | 30 | 23 | 44 | 20 | < 5 | 20 | 18 | 61 | 24 | 66 | 38 |  |
| O=P(O)(O)C1(P(=O)(O)O)C(=S)c2ccccc2N=C1C1CCCCC1 | 24 |  |  |  |  | 36 |  |  | < 5 |  |  |  | 8 |  | inhibition in vivo at 50 mg/kg (Mus musculus [17]): 19%; inhibition in vivo at 100 mg/kg (Rattus norvegicus [18]): 14%; inhibition in vivo at 100 mg/kg (Rattus norvegicus [19]): 16%; inhibition in vivo at 50 mg/kg (Mus musculus [20]): 28% |
| CC1=Nc2ccc(Br)cc2C(=S)C1(P(=O)(O)O)P(=O)(O)O | 13 |  |  |  |  | 25 |  |  | < 5 |  |  |  | 12 |  | inhibition in vivo at 50 mg/kg (Mus musculus [17]): < 10%; inhibition in vivo at 100 mg/kg (Rattus norvegicus [18]): 18%; inhibition in vivo at 100 mg/kg (Rattus norvegicus [19]): 21%; inhibition in vivo at 50 mg/kg (Mus musculus [20]): 18% |
| CCOP(=O)(OCC)C1(P(=O)(OCC)OCC)N=C(c2ccc(N(CC)CC)cc2)c2ccccc2C1=S | 34 | 40 | 52 | 31 | 20 | 44 | 22 | < 5 | 24 | 16 | 56 | 32 | 65 | 44 | Activity (Mus musculus [4]): Non-toxic; Activity (Mus musculus [12]): Non-toxic |
| CCN(CC)c1ccc(C2=NC(P(=O)(O)O)(P(=O)(O)O)C(=S)c3ccccc32)cc1 | 23 |  |  |  |  | 30 |  |  | < 5 |  |  |  | 10 |  | inhibition in vivo at 50 mg/kg (Mus musculus [17]): 16%; inhibition in vivo at 100 mg/kg (Rattus norvegicus [18]): 24%; inhibition in vivo at 100 mg/kg (Rattus norvegicus [19]): 18%; inhibition in vivo at 50 mg/kg (Mus musculus [20]): 26% |
| CCOP(=O)(OCC)C1(P(=O)(OCC)OCC)N=C(c2ccc(C)cc2)c2ccccc2C1=S |  |  |  |  |  |  |  |  |  |  |  |  |  |  | IC50 (HCT-116): 18.3 µM; IC50 (MCF7): 30.4 µM; IC50 (HeLa): 26.7 µM; IC50 (HepG2): 25.2 µM |
| O=P(O)(O)C(Cl)(Cl)P(=O)(O)O [CLODRONIC ACID] | 44 | 44 | 62 | 40 | 28 | 48 | 30 | 23 | 35 | 34 | 70 | 33 | 68 | 56 |  |
| COc1cccc2c1C(=O)c1c(O)c3c(c(O)c1C2=O)C[C@@](O)(C(=O)CO)C[C@@H]3O[C@H]1C[C@H](N)[C@H](O)[C@H](C)O1 [DOXORUBICIN] |  |  |  |  |  |  |  |  |  |  |  |  |  |  | IC50 (HCT-116): 6.86 µM; IC50 (HepG2): 5.7 µM |
